Assay results: PubChem BioAssay
The source made the active and inactive calls.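 Rule for the calls, unless noted: active = viability at or below 30% in both replicate assays; inconclusive = viability at or below 30% in just one of the two assays; inactive = the rest.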

Key:
[1] = molecular target: Pantothenate synthetase (Mycobacterium tuberculosis (strain ATCC 25618 / H37Rv)) (UniProt P9WIL5); experiment: Recombinant Mtb pantothenate synthetase (PanC) inhibitors, coupled enzyme, confirmatory (AID 375; call rule not given here;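 note: 0% = full reaction with vehicle and 100% = no enzyme background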); settings: coupled enzyme assay; at 10 µM, stronger effect = higher value
Sequence of Pantothenate synthetase (Mycobacterium tuberculosis (strain ATCC 25618 / H37Rv)) (P9WIL5 whole entry, looked up): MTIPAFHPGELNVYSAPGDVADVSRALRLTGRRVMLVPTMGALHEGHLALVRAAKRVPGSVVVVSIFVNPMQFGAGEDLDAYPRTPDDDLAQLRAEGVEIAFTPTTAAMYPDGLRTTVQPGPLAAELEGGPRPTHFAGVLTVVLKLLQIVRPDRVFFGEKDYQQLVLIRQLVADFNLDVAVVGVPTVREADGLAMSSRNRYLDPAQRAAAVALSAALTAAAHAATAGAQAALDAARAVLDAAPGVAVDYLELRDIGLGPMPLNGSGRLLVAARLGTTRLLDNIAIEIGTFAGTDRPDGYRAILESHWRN

[2] = reducers of endogenous Her2 protein level, primary screen, SKBR3 breast tumor cells, AlphaScreen, ATP viability (AID 461;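 active = Her2 level under about 52% in both replicate screens, with viability over 70% of control, limit read from the data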;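 for Her2 level: lower value means less Her2 protein in the cells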;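 for viability: percent of carrier control wells set as 100% viability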); settings: 18-24 h, measured here: SKBR3 viability, ATP luminescence, at 10 µM
[3] = molecular target: Receptor tyrosine-protein kinase erbB-2 (Homo sapiens) (UniProt P04626); experiment: as above; settings: 18-24 h, at 10 µM, stronger effect = lower value
Sequence of Receptor tyrosine-protein kinase erbB-2 (Homo sapiens) (P04626 whole entry, looked up): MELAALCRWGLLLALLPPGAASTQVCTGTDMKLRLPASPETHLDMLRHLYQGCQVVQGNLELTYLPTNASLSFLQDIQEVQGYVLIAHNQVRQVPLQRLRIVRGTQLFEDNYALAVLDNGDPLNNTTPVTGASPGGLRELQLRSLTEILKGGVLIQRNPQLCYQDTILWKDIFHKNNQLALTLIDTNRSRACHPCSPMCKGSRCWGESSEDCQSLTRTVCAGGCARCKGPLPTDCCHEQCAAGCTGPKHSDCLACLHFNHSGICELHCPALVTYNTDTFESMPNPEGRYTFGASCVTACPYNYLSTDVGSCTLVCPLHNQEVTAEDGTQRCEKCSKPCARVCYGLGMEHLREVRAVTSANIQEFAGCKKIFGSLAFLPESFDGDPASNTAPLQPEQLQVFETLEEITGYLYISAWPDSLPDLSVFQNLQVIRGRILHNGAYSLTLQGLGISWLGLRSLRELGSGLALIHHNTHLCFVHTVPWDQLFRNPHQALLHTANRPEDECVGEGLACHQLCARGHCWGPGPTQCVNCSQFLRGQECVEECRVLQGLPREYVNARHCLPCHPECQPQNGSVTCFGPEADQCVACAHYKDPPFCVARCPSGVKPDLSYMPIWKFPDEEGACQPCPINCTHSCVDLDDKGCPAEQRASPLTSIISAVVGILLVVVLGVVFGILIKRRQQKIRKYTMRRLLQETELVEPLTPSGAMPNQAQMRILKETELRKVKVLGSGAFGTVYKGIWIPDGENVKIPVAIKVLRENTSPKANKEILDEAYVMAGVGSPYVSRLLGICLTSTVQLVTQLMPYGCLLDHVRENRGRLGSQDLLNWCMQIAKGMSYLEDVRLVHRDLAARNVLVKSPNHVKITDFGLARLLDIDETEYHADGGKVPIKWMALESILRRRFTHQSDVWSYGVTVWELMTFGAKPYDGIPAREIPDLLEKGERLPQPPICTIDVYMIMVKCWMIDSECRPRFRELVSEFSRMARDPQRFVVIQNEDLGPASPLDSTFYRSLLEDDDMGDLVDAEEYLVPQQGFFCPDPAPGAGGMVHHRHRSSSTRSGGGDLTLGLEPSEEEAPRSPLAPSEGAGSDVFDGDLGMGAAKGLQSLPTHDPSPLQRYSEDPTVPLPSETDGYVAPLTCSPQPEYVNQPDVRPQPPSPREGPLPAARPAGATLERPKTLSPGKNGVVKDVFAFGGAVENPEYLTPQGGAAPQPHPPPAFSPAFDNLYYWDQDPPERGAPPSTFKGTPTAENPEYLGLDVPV

[4] = SK-BR-3 cell growth inhibitors, pilot screen, 24 h, human (AID 572;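 active = viability at or below 10% of carrier control in both of two separate runs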;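 note: compound exposure lasted between 18 and 24 h rather than exactly 24 h; 100% = carrier-treated control wells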); settings: SK-BR-3 viability, CellTiter-Glo luminescence, at 10 µM, stronger effect = lower value
[5] = HUVEC growth inhibition – cell-based, human, primary screen (AID 575); settings: HUVEC proliferation, CellTiter-Glo luminescence, 72 h; at 10 µM; stronger effect = lower value;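 note: 100% = median of untreated cell wells with 0.1% DMSO on each plate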
How it was run: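 Test system: primary human umbilical vein endothelial cells; medium: endothelial basal medium with 2% FBS plus growth supplements; dosing: 10 µM compound only; times: 72 h treatment at 37 °C; signal: CTG luminescence; read-out: % viability relative to median vehicle-well signal on each plate; control set: vehicle and MePR control wells; plate: 384-well, collagen-coated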

[6] = growth inhibitors of H69AR lung tumor, primary screen, human, duplicate replicates (AID 580;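 active = viability at or under a set limit in both replicates, limit being median viability minus 3 SD, cut at about 48% in these data, passing the limit was not always enough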;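 note: 100% = mean luminescence of untreated wells and 0% = no signal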); settings: H69AR lung tumor cells viability, ATP luminescence, 72 h; at 10 µM; stronger effect = lower value
[7] = reversal of MRP1-mediated doxorubicin resistance, pilot screen, H69AR cells, doxorubicin co-treatment (AID 601;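 active = viability loss from added drug above about 55%, and viability with drug at most 40%, in both replicates, limit read from the data, passing the limit was not always enough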); settings: CellTiter-Glo, 72 h, at 10 µM; for differential viability (reversal): stronger effect = higher value
[8] = 384-well plate pilot, post-Golgi transport modulator project, inhibition of yeast transport mutant growth (AID 636; in the data active = inhibition above about 31%); settings: absorbance 615 nm, about 18 h, stronger effect = higher value
[9] = growth suppression of yeast trafficking mutant, preliminary HTS, modulators of trafficking downstream of Golgi apparatus project, 1536-format plate, OD 615 nm (AID 637; in the data active = inhibition above about 30%); settings: yeast transport mutant growth, absorbance 615 nm, 18 h; stronger effect = higher value
[10] = H69AR cells + 2 uM doxorubicin, measured here: viability with 2 uM doxorubicin, stronger effect = lower value
[11] = H69AR cells, compound alone cytotoxicity

Row | SMILES | inhibition [1] | viability [2] [%] | Her2 level [3] | viability [4] | viability [5] | viability [6] | differential viability (reversal) ([7]; H69AR cells + 2 uM doxorubicin) | viability [7, 10] [%] | viability [7, 11] [%] | inhibition [8] | inhibition [9]
1 | CC#CP(=O)(OCC)C(O)(c1ccccc1)C(F)(F)F (centres undefined) | 0% (inactive) | 91 | 85% (inactive) | 91% (inactive) | 96.7% (inactive) | 96.9% (inactive) | 14.4% (inactive) | 82.5 | 96.9 | -2.93% (inactive) | 2.13% (inactive)
2 | Cc1ccc(-n2c(O)c(C=NCCN3CCOCC3)c(=O)[nH]c2=O)cc1 | 3% (inactive) | 124 | 96.5% (inactive) | 124% (inactive) | 93.4% (inactive) | 102% (inactive) | 8.65% (inactive) | 93.5 | 102 | -5.2% (inactive) | 2.26% (inactive)
3 | O=C(O)C1(c2ccc(Cl)cc2)CCC1 | 0% (inactive) | 109 | 91.5% (inactive) | 109% (inactive) | 97.2% (inactive) | 91.7% (inactive) | -1.85% (inactive) | 93.6 | 91.7 | -6.13% (inactive) | -3.02% (inactive)
4 | Cc1ccc(C)c(C2(O)CC(C)N(C)CC2C)c1 (centres undefined) | 0% (inactive) | 110 | 103% (inactive) | 110% (inactive) | 94.9% (inactive) | 102% (inactive) | 10.4% (inactive) | 91.7 | 102 | -1.32% (inactive) | -2.7% (inactive)
5 | O=c1[nH]c(=O)n(CCc2ccccc2)c(O)c1C=NCCN1CCNCC1 | 6% (inactive) | 99 | 91.5% (inactive) | 99% (inactive) | 108% (inactive) | 93% (inactive) | 1.67% (inactive) | 91.3 | 93 | -1.58% (inactive) | 5.16% (inactive)
6 | COC(=O)CC1(Cc2ccccc2)C(=O)NC(=O)NC1=O | 0% (inactive) | 92.5 | 96.5% (inactive) | 92.5% (inactive) | 86.8% (inactive) | 102% (inactive) | 13.1% (inactive) | 88.4 | 102 | -5.07% (inactive) | -0.98% (inactive)
7 | Oc1ccc(C2NCc3ccccc3-n3cccc32)cc1Cl (centres undefined) | 0% (inactive) | 98.5 | 74.5% (inactive) | 98.5% (inactive) | 112% (inactive) | 83.8% (inactive) | 1.1% (inactive) | 82.7 | 83.8 | -6.18% (inactive) | -3.17% (inactive)
8 | COc1ccc(CC2C(=O)NC(=O)NC2=O)c(OC)c1 | 2% (inactive) | 96.5 | 113% (inactive) | 96.5% (inactive) | 114% (inactive) | 106% (inactive) | 4.86% (inactive) | 101 | 106 | 2.8% (inactive) | -1.75% (inactive)
9 | c1cncc(CNC2=NCCCCC2)c1 | 1% (inactive) | 80.5 | 106% (inactive) | 80.5% (inactive) | 96.6% (inactive) | 97.4% (inactive) | 6.13% (inactive) | 91.3 | 97.4 | -0.78% (inactive) | -4.92% (inactive)
10 | CCCCCCn1c(O)c(C=NC2CCN(Cc3ccccc3)CC2)c(=O)[nH]c1=O | 0% (inactive) | 83 | 67.5% (inactive) | 83% (inactive) | 72.3% (inactive) | 74.8% (inactive) | 5.99% (inactive) | 68.8 | 74.8 | -1.05% (inactive) | 4.84% (inactive)
11 | COc1ccccc1N1CCN(Cc2cccc(OC)c2O)CC1 | 0% (inactive) | 89 | 93% (inactive) | 89% (inactive) | 118% (inactive) | 91.6% (inactive) | 5.07% (inactive) | 86.6 | 91.6 | -5% (inactive) | 5.25% (inactive)
12 | c1ccc(C2CC3CC(c4ccco4)N2O3)cc1 (centres undefined) | 0% (inactive) | 93 | 89.5% (inactive) | 93% (inactive) | 82.8% (inactive) | 113% (inactive) | 22.5% (inactive) | 90.9 | 113 | -0.4% (inactive) | -7.74% (inactive)
13 | O=c1[nH]c(=O)n(CCc2ccc(F)cc2)c(O)c1C=NCCCn1ccnc1 | 0% (inactive) | 114 | 84% (inactive) | 114% (inactive) | 99.5% (inactive) | 102% (inactive) | 15.3% (inactive) | 86.8 | 102 | -4.8% (inactive) | 3.28% (inactive)
14 | N#Cc1ccccc1Cn1cc(C(=O)c2ccco2)c2ccccc21 | 0% (inactive) | 98.5 | 96% (inactive) | 98.5% (inactive) | 105% (inactive) | 82% (inactive) | -3.02% (inactive) | 85 | 82 | -4.32% (inactive) | 14.5% (inactive)
